# Assay results reported in ChEMBL document CHEMBL4190306, “Synthesis and structure-activity relationship study of novel 3-heteroarylcoumarins based on pyridazine scaffold as selective MAO-B inhibitors” (Eur J Med Chem, 2017).
# Columns and labels:
# [1] = target: T1, Amine oxidase [flavin-containing] A (Homo sapiens, UniProt P21397); test: (§1) Inhibition of human recombinant MAO-A expressed in baculovirus infected BTI-TN5B1-4 cells using p-tyramine as substrate assessed as reduction in H2O2 production at 100 uM preincubated for 15 mins followed by substrate addition measured after 15 mins by Amplex red dye based fluorescence assay; details: 0.25 h
# T1 sequence (P21397 whole entry): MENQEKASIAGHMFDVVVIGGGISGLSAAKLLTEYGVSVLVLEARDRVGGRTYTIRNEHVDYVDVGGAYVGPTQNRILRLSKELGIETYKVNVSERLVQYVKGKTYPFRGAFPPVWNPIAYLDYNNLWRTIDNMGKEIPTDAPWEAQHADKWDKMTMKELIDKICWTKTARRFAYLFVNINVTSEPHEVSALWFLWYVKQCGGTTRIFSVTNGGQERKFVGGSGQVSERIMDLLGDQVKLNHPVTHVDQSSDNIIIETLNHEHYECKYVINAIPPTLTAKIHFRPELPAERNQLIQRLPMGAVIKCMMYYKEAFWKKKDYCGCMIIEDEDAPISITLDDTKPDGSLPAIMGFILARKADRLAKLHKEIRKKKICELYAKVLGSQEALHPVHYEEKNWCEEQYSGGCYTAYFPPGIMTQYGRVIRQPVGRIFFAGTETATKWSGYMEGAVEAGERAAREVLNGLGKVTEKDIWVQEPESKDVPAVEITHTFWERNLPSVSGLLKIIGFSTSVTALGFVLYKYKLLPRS
# In short: (§2)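 Microsomal hMAO-A (1.1 µg protein) or hMAO-B (7.5 µg protein) from baculovirus-infected insect cells was used, with each amount adjusted to an oxidation rate of 165±2 pmol p-tyramine/min. Enzyme and test drug in 0.5M sodium phosphate pH 7.4 were pre-incubated 15 min at 37 °C. The reaction was started with final 200 µM Amplex Red, 1 U/mL HRP and 1 mM p-tyramine. Resorufin fluorescence (ex 545/em 590 nm) was followed for 15 min at 37 °C, background without enzyme was subtracted, and controls received vehicle.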
# [2] = target: T2, Amine oxidase [flavin-containing] B (Homo sapiens, UniProt P27338); test: Inhibition of human recombinant MAO-B expressed in baculovirus infected BTI-TN5B1-4 cells using p-tyramine as substrate assessed as reduction in H2O2 production preincubated for 15 mins followed by substrate addition measured after 15 mins by Amplex red dye based fluorescence assay; format: cell-based
# T2 sequence (P27338 whole entry): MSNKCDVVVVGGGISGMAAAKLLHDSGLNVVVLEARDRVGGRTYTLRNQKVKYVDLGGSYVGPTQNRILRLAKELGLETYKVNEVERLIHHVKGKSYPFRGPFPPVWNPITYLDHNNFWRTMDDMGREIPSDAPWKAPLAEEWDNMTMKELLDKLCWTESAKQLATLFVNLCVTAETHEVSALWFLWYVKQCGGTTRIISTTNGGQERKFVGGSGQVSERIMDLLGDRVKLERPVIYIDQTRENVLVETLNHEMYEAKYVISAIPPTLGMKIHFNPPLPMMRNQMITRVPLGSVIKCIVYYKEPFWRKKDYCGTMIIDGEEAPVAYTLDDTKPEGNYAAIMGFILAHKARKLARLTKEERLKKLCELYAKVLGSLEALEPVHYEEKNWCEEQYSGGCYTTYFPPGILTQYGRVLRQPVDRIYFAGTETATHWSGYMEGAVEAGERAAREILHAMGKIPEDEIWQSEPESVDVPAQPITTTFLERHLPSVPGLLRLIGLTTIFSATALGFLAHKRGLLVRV
# Homo sapiens = organism: Homo sapiens; test: Selectivity index, ratio of IC50 for human recombinant MAO-A expressed in baculovirus infected BTI-TN5B1-4 cells to IC50 for human recombinant MAO-B expressed in baculovirus infected BTI-TN5B1-4 cells
# In short: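 IC50 values for hMAO-A and hMAO-B were obtained in the same p-tyramine/Amplex Red assay (15 min pre-incubation, 37 °C, 15 min fluorescence read). Each IC50 came from linear least-squares regression of % inhibition versus log molar concentration, using 4–6 concentrations giving 20–80% inhibition. Selectivity was taken as IC50(MAO-A)/IC50(MAO-B).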
# SH-SY5Y [3] = test: Cytotoxicity against human SH-SY5Y cells at 10 uM after 24 hrs by MTT assay; format: cell-based
# In short: (§3)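 SH-SY5Y neuroblastoma cells were seeded at 1.10⁶/mL and incubated overnight. Compounds in DMSO (1%) were added, with 1% DMSO-treated cells as negative control, for 24 h. MTT solution (5 mg/ml in PBS, 10%) was then added for 2 h at 37 °C, and the crystals were dissolved in DMSO. A540 was read, and viability was taken as % of negative-control absorbance.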
# [4] = target: T2, Amine oxidase [flavin-containing] B; test: as §1, with “MAO-B” for “MAO-A”, “assay relative to control” for “assay”; details: 0.25 h
# [5] = target: T2, Amine oxidase [flavin-containing] B; test: Inhibition of human recombinant MAO-B expressed in baculovirus infected BTI-TN5B1-4 cells using p-tyramine as substrate assessed as reduction in H2O2 production at 100 uM preincubated for 15 mins followed by substrate addition measured after 15 mins by Amplex red dye based fluorescence assay; details: 0.25 h; in short: as §2
# SH-SY5Y [6] = test: Cytotoxicity against human SH-SY5Y cells at 20 uM after 24 hrs by MTT assay; format: cell-based; in short: as §3
Structure (SMILES),inhibition (INH) [1],IC50 [2] [µM],inhibition at 100 µM [4] [%],inhibition (INH) [5],Ratio IC50 (Homo sapiens),Activity (SH-SY5Y [3]),Activity (SH-SY5Y [6])
COc1ccc2oc(=O)c(-c3ccc(OC)nn3)cc2c1,Not Active,11.1,–,–,> 9,Non-Toxic,–
COc1cccc2cc(-c3ccc(Cl)nn3)c(=O)oc12,Not Active,30.1,–,–,> 3.3,Non-Toxic,–
COc1cccc2cc(-c3ccc(Br)nn3)c(=O)oc12,Not Active,12.8,–,–,> 7.8,Non-Toxic,–
Cc1cccc2cc(-c3ccc(Br)nn3)c(=O)oc12,Not Active,2.64,–,–,> 37.9,Non-Toxic,–
COc1ccc2oc(=O)c(-c3ccc(Br)nn3)cc2c1,Not Active,0.56,–,–,> 179,Non-Toxic,–
COc1ccc(-c2cc3cc(C)ccc3oc2=O)nn1,Not Active,17.6,–,–,> 5.7,Non-Toxic,–
Cc1ccc2oc(=O)c(-c3ccc(Br)nn3)cc2c1,Not Active,2.16,–,–,> 46.3,Non-Toxic,–
Cc1cccc2cc(-c3ccc(Cl)nn3)c(=O)oc12,Not Active,22.7,–,–,> 4.4,Non-Toxic,–
COc1ccc2cc(-c3ccc(Br)nn3)c(=O)oc2c1,Not Active,3.05,–,–,> 32.8,Non-Toxic,–
COc1ccc2cc(-c3ccc(OC)nn3)c(=O)oc2c1,Not Active,–,45 to 50,–,–,Non-Toxic,–
COc1ccc(-c2cc3cccc(OC)c3oc2=O)nn1,Not Active,–,–,Not Active,–,Non-Toxic,Toxic
COc1ccc(-c2cc3cccc(C)c3oc2=O)nn1,Not Active,5.35,–,–,> 18.7,Non-Toxic,–

# Further lines, with some results ahead:
inhibition (INH) [1],IC50 [2] [µM],inhibition at 100 µM [4] [%],inhibition (INH) [5],Structure (SMILES),Ratio IC50 (Homo sapiens),Activity (SH-SY5Y [3]),Activity (SH-SY5Y [6])
Not Active,19.2,–,–,COc1ccc2cc(-c3ccc(Cl)nn3)c(=O)oc2c1,> 5.2,Non-Toxic,–
Not Active,8.8,–,–,COc1ccc2oc(=O)c(-c3ccc(Cl)nn3)cc2c1,> 11.4,Non-Toxic,–
Not Active,13.5,–,–,COc1ccc(-c2cc3ccc(C)cc3oc2=O)nn1,> 7.4,Non-Toxic,–
Not Active,2.51,–,–,Cc1ccc2cc(-c3ccc(Cl)nn3)c(=O)oc2c1,> 39.8,Non-Toxic,–
Not Active,13.5,–,–,Cc1ccc2oc(=O)c(-c3ccc(Cl)nn3)cc2c1,> 7.4,Non-Toxic,–
Not Active,0.75,–,–,Cc1ccc2cc(-c3ccc(Br)nn3)c(=O)oc2c1,> 133,Non-Toxic,–
